Assay results reported in ChEMBL document CHEMBL1221391, “Identification of novel antitubercular compounds through hybrid virtual screening approach” (Bioorg Med Chem, 2010).
≈ marks a conversion by molar mass, not a printed value.

The compounds below were run on Mycobacterium tuberculosis (assay: Antitubercular activity against Mycobacterium tuberculosis H37Rv after 7 days). Conditions: 168 h.
Assay type: functional, organism-based
How it was run: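 MABA in 7H9 broth with 0.2% glycerol, 1.0 g/l Casitone, 10% OADC and 0.05% Tween 80, grown to OD600 0.4. Culture diluted 1:50 to give 2 × 10^5 CFU/ml. Twofold serial dilutions made from DMSO stock. Incubated 37 °C for 7 days, then alamar blue added and read after 24 h. MIC is the lowest concentration preventing the blue-to-pink change. Rifampicin reference.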
`S=C(c1ccc(Br)cc1)N1CCN(Cc2ccccc2)CC1` was tested, and the MIC was 85.2 µM (≈ 32 µg/mL).
Work on `Cc1oc(-c2ccccc2)nc1CN1CCN(C(=O)c2ccccc2)CC1` yielded an MIC of 187 µM (≈ 67.8 µg/mL).
`CCCCCCCCc1ccc(Oc2ccccc2)c(O)c1` gave an IC50 of 5 nM and an MIC of 6.4 µM (≈ 1.91 µg/mL).
For `CCCCCCc1ccc(Oc2ccccc2)c(O)c1`, the IC50 was 11 nM and the MIC was 7.8 µM (≈ 2.11 µg/mL).
With `CN(C(=O)C1CC(=O)N(C2CCCCCC2)C1)c1cc(-c2ccccc2)c(O)c(-c2ccccc2)c1` (stereo not drawn) the IC50 was 360 nM and the MIC was > 125 µM.
For `Oc1cc(CCc2ccccc2)ccc1Oc1ccc(Cl)cc1Cl`, the IC50 was 21 nM and the MIC was 52 µM (≈ 18.7 µg/mL).
With `O=C1c2ccc(Oc3cccc([N+](=O)[O-])c3)cc2C(=O)N1c1ccccc1O` the MIC was 85 µM (≈ 32 µg/mL).
With `Cc1ccc(C(=O)N2CCN(C3c4ccccc4-c4ccccc43)CC2)cc1` the IC50 was 400 nM and the MIC was > 125 µM.
In the case of `Cc1ccc(C(=O)N2CCN(c3cccc(Cl)c3)CC2)cc1C`, the IC50 is reported as 990 nM and the MIC is reported as > 125 µM.
`CC(C)Cc1ccc(Oc2ccc(Cl)cc2Cl)c(O)c1` showed an IC50 of 96 nM and an MIC of 60 µM (≈ 18.7 µg/mL).
In the case of `Oc1cc(CCCc2ccccc2)ccc1Oc1ccc(Cl)cc1Cl`, the IC50 is reported as 50 nM and the MIC is reported as 50 µM (≈ 18.7 µg/mL).
For `O=C(CCN1C(=O)c2ccccc2C1=O)N1CCN(C(c2ccccc2)c2ccccc2)CC1`, the MIC was 141 µM (≈ 64 µg/mL).
`CCCCCCCc1ccc(C(=O)Oc2ccc([N+](=O)[O-])cc2)cc1` gave an MIC of 187 µM (≈ 64 µg/mL).
`CCCCCCc1ccc(C(=O)Oc2ccc(Cl)cc2)cc1` showed an MIC of 202 µM (≈ 64 µg/mL).
`O=C(c1ccc(F)cc1)N1CCN(C2c3ccccc3-c3ccccc32)CC1` was tested, and the MIC was 85.9 µM (≈ 32 µg/mL).
`O=C(Nc1ccc(C(F)(F)F)cc1)NC1CC(=O)N(C2CCCC2)C1` (stereo not drawn) was tested, and the MIC was 180 µM (≈ 64 µg/mL).
Compound `CCc1ccc(O)c(/N=C/c2cc(Cl)cc(Cl)c2O)c1` has an MIC of 206 µM (≈ 64 µg/mL).
For `CCc1ccc(C(=O)Oc2cccnc2)cc1`, the MIC was 563 µM (≈ 128 µg/mL).
`CCCCCc1ccc(Oc2ccccc2)c(O)c1` gave an IC50 of 17 nM and an MIC of 3.5 µM (≈ 0.897 µg/mL).
`Oc1cc(Cc2ccccc2)ccc1Oc1ccc(Cl)cc1Cl` was tested, and the IC50 was 51 nM and the MIC was 27 µM (≈ 9.32 µg/mL).
Work on `Cc1ccc(OC(=O)c2ccc(Cl)cc2)cc1` yielded an MIC of 259 µM (≈ 64 µg/mL).
`O=C(c1cccs1)N1CCN(C2c3ccccc3-c3ccccc32)CC1` showed an MIC of 355 µM (≈ 128 µg/mL).
Compound `Cc1ccc(C(=O)CC(=O)c2ccc(Cl)cc2)c(O)c1` has an MIC of 13.8 µM (≈ 4 µg/mL).
For `O=C(NCc1ccc(F)cc1)C1CC(=O)N(C2CCCCCCC2)C1` (stereo not drawn), the MIC was 369 µM (≈ 128 µg/mL).
`CCCCCc1ccc(OC(=O)c2ccc(Cl)cc2)cc1` was tested, and the MIC was 106 µM (≈ 32 µg/mL).
`Cc1[nH]c2cc(C(=O)N3CCN(Cc4ccccc4)CC3)ccc2c1C` showed an MIC of 368 µM (≈ 128 µg/mL).
`CN(Cc1c2ccccc2cc2ccccc12)C(=O)C1CC(=O)N(C2CC3CCC2C3)C1` (stereo not drawn) gave an IC50 of 460 nM and an MIC of 125 µM (≈ 53.3 µg/mL).
With `CCCCCCCCCCCCCCc1ccc(Oc2ccccc2)c(O)c1` the IC50 was 150 nM and the MIC was 460 µM (≈ 176 µg/mL).
With `CO[C@H]1/C=C/O[C@@]2(C)Oc3c(C)c(O)c4c(O)c(c(/C=N/N5CCN(C)CC5)c(O)c4c3C2=O)NC(=O)/C(C)=C\C=C\[C@H](C)[C@H](O)[C@@H](C)[C@@H](O)[C@@H](C)[C@H](OC(C)=O)[C@@H]1C` [RIFAMPIN] the MIC was 0.01 µM (≈ 0.00823 µg/mL).
With `CN(Cc1c2ccccc2cc2ccccc12)C(=O)C1CC(=O)N(C2CCCCCCC2)C1` (stereo not drawn) the IC50 was 320 nM and the MIC was 62.5 µM (≈ 27.7 µg/mL).
Work on `Cc1ccc(/N=C/c2cc(Cc3ccccc3Cl)ccc2O)c(O)c1` yielded an MIC of 182 µM (≈ 64 µg/mL).
For `Cc1ccc(NC(=O)C2CC(=O)N(CCc3c[nH]c4ccc(Cl)cc34)C2)cc1` (stereo not drawn), the MIC was 80.8 µM (≈ 32 µg/mL).
Work on `Cc1ccc(S(=O)(=O)N2CCN(C(=O)c3ccc(Br)cc3)CC2)cc1` yielded an MIC of 302 µM (≈ 128 µg/mL).
`O=[N+]([O-])c1ccc(Oc2cc(C(F)(F)F)ccc2Cl)cc1O` gave an MIC of 384 µM (≈ 128 µg/mL).
For `O=C(c1ccccc1)N1CCN(C2c3ccccc3-c3ccccc32)CC1`, the IC50 was 90 nM and the MIC was > 125 µM.
`O=C(C1CC(=O)N(C2CCCC2)C1)N1CCC(Cc2ccccc2)CC1` (stereo not drawn) showed an MIC of 361 µM (≈ 128 µg/mL).
Work on `COc1cccc(CNC(=O)CN2CCCN(Cc3ccc(Cl)cc3)S2(=O)=O)c1` yielded an MIC of 146 µM (≈ 64 µg/mL).
`Cc1ccc(C(=O)N2CCN(S(=O)(=O)c3ccccc3)CC2)cc1` showed an MIC of 372 µM (≈ 128 µg/mL).
Compound `Oc1cccc(Oc2c(F)c(F)nc(F)c2F)c1` has an MIC of 247 µM (≈ 64 µg/mL).
In the case of `O=C(Nc1ccccc1O)c1ccc(Oc2ccc([N+](=O)[O-])cc2)cc1`, the MIC is reported as 5.7 µM (≈ 2 µg/mL).
Compound `O=C(Nc1cc(Br)cc(C(F)(F)F)c1)C1CC(=O)N(C2CCCCC2)C1` (stereo not drawn) has an IC50 of 850 nM and an MIC of 62.5 µM (≈ 27.1 µg/mL).
`CCCCc1ccc(Oc2ccc(Cl)cc2Cl)c(O)c1` gave an IC50 of 91 nM and an MIC of 30 µM (≈ 9.34 µg/mL).
